Source: ChEMBL document CHEMBL4257564, “Rational Design, Synthesis, and Pharmacological Characterization of Novel Ghrelin Receptor Inverse Agonists as Potential Treatment against Obesity-Related Metabolic Diseases” (J Med Chem, 2018)

Legend:
[1] = Protein binding in human plasma at 1 uM after 6 hrs by equilibrium dialysis; type: ADME, cell-free; conditions: read-out: PPB
Summary of the method: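 Compound spiked at 1.0 µM final (0.5% DMSO) into plasma. Equilibrium dialysis against DPBS pH 7.4 across a 12–14 kD membrane for 6 h at 37 °C, in triplicate. Buffer-only controls used for nonspecific binding. Unbound fraction = acceptor/donor concentration by LC-MS/MS; reported as % bound.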

Mus musculus [2] = experiment: Anti-obesity activity in C57BL/6J mouse assessed as inhibition of anamorelin-induced increase in food intake by measuring cumulative food intake at 30 mg/kg, po pretreated for 10 mins followed by anamorelin addition and measured after 2 hrs post dose (reference value: 1.37 +/- 0.05 g)
[3] = Clearance in rat liver microsomes at 0.625 uM preincubated for 5 mins followed by NADPH addition and measured after 60 mins by LC-MS/MS analysis; type: ADME, microsome; conditions: read-out: CLH
Summary of the method: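 Liver microsomes (0.625 mg/mL protein) in 50 mM potassium phosphate pH 7.4 with 0.625 µM test item, prewarmed 5 min at 37 °C. Reaction started with NADPH (5 mM solution). Samples taken at 0, 5, 15, 30 and 60 min into cold MeCN with internal standard, analysed by LC-MS/MS. Intrinsic clearance derived by the half-life approach.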

Mus musculus [4] = experiment: Anti-obesity activity in C57BL/6J mouse assessed as inhibition of anamorelin-induced increase in food intake by measuring cumulative food intake at 10 mg/kg, ip pretreated for 10 mins followed by anamorelin addition and measured after 2 hrs post dose (reference value: 1.37 +/- 0.05 g); type: functional
Summary of the method: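 Male C57BL/6J mice (18–22 g at arrival), fed ad libitum. Dosed 10 mg/kg i.p. at t = 0 in 10% DMAC/6% Solutol HS 15/84% PBS, then anamorelin 30 mg/kg p.o. (0.5% CMC) at 10 min. Cumulative food intake recorded at 1, 2, 4, 8 and 24 h; n=6 per group; mean ± SEM; ANOVA with Dunnett test versus vehicle+anamorelin.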

Mus musculus [5] = experiment: Anti-obesity activity in C57BL/6J mouse assessed as inhibition of anamorelin-induced increase in food intake by measuring cumulative food intake at 30 mg/kg, po pretreated for 10 mins followed by anamorelin addition and measured after 4 hrs post dose (reference value: 2.09 +/- 0.08 g)
[6] = molecular target: Growth hormone secretagogue receptor type 1 (Homo sapiens, UniProt Q92847); experiment: Agonist activity at recombinant human GHSR1a expressed in HEK293 cells assessed as induction of intracellular calcium release after 15 mins by FLIPR assay; type: functional, cell-based; conditions: hek293
Summary of the method: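 HEK293 cells stably expressing human GHSR1a, seeded 24 h before the run, then loaded with calcium dye for 30-60 min at room temperature or 37 °C. DMSO-dissolved compounds were added and intracellular calcium release was monitored by FLIPR fluorescence.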

MDR1 = experiment: Apparent permeability across apical to basolateral side in MDCK2 cells expressing human MDR1 at 1 uM after 90 mins in absence of MDR1 inhibitor cyclosporine A by LC-MS/MS analysis; type: ADME, cell-based, Canis lupus familiaris, MDCK-II; conditions: dog, MDCK-MDR1
Summary of the method: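 MDR1-MDCKII monolayers grown 4 days on transwell inserts, with integrity checked by TEER. Test item at 1 µM in HBSS/10 mM HEPES/25 mM glucose pH 7.4, in duplicate, added to the apical side. Receiver sampled after 90 min at 37 °C and analysed by LC-MS/MS; Papp = (dMr/dt)/(A×C0).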

Chain of Growth hormone secretagogue receptor type 1 (Q92847 whole entry): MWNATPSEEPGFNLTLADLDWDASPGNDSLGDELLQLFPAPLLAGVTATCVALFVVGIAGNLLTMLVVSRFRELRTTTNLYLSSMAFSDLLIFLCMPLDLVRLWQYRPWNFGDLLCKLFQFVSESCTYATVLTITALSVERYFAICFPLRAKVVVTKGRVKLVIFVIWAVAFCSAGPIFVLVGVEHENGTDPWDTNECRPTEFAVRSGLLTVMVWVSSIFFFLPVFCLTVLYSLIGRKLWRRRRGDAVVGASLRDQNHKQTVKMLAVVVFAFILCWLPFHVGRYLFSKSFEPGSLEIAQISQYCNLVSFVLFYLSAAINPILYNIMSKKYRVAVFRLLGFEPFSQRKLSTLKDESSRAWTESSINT

- fraction unbound at 6 h, 1 µM [1]: 0.0001
- microsomal CLint at 0.625 µM [3]: 57.8 µL/min/mg
- EC50 [6]: Not Active
- Papp A→B at 1.5 h, 1 µM (MDR1): 3.9 ×10⁻⁶ cm/s
SMILES: Cc1cc(-c2ccc3c(c2)CC[C@H]3N2CCC(N(C)C(=O)N[C@@H](C)c3ccc(C#CC4CC4)c(Cl)c3Cl)CC2)ncn1
- Activity (Mus musculus [2]): 0.86 g
- Activity (Mus musculus [4]): 0.56 g
- Activity (Mus musculus [5]): 1.45 g
